ChEMBL document CHEMBL1833887, “Synthesis and evaluation of 7-substituted 4-aminoquinoline analogues for antimalarial activity” (J Med Chem, 2011)
Values after ≈ are worked out from the molar mass of the structure shown.

Experiments:
Plasmodium falciparum [1] = assay: Antimalarial activity against chloroquine-resistant Plasmodium falciparum K1 infected in human erythrocytes assessed as reduction in parasitemia after 72 hrs by spectrophotometry; format: functional, organism-based; conditions: K1, 72 h
[2] = Dissociation constant, pKa of the compound; format: physicochemical
Plasmodium falciparum [3] = assay: Antimalarial activity against chloroquine-sensitive Plasmodium falciparum 3D7 infected in human erythrocytes assessed as reduction in parasitemia after 72 hrs by spectrophotometry; format: functional, organism-based; conditions: 3D7, 72 h
[4] = Permeability of the compound at pH 7.4 after 30 mins by PAMPA; format: ADME; conditions: read-out: permeability
Summary of the method: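 PAMPA at pH 7.4. A 10 mM DMSO stock is diluted into system solution buffer; its UV spectrum serves as reference. Membrane painted with GIT lipid, acceptor chamber holds acceptor solution buffer. Sandwich stirred for 30 min, aqueous boundary layer set to 40. Donor and acceptor UV spectra read at 250–500 nm. Permeability coefficient from the AUCs of reference, donor and acceptor. Single experiment in triplicate.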

[5] = Ratio of EC50 for human HepG2 cells to EC50 for Plasmodium falciparum K1 infected in human erythrocytes
[6] = Ratio of EC50 for human HepG2 cells to EC50 for Plasmodium falciparum 3D7 infected in human erythrocytes
Plasmodium falciparum [7] = assay: Ratio of EC50 for chloroquine-resistant Plasmodium falciparum K1 infected in human erythrocytes to EC50 for chloroquine-sensitive Plasmodium falciparum 3D7 infected in human erythrocytes; format: functional
HepG2 = assay: Cytotoxicity against human HepG2 cells assessed as intracellular ATP level after 72 hrs by Celltiter-Glo luminescent assay; format: cell-based; conditions: HepG2, 72 h
[8] = Solubility of the compound at pH 7.4 after 18 hrs by UV spectroscopic analysis; format: physicochemical; conditions: buffer
Summary of the method: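 Kinetic solubility. A 10 mM stock is diluted 1:100 into PBS pH 7.4 and incubated 18 h at room temperature, then filtered; the filtrate is mixed 1:1 with 1-propanol. UV spectrum (250–500 nm) compared by AUC with a 1-propanol/PBS reference. Single experiment in triplicate.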

SMILES | EC50 (Plasmodium falciparum [1]) | pKa [2] | EC50 (Plasmodium falciparum [3]) | Papp at 0.5 h [4] | Ratio EC50 [5] | Ratio EC50 [6] | Ratio EC50 (Plasmodium falciparum [7]) | EC50 (HepG2) | solubility at 18 h [8]
COc1cccc(Oc2ccc3c(NCCCNCc4cc(F)ccc4OC)ccnc3c2)c1 | 0.296 µM | 9.28 | 2.36 µM | 317 ×10⁻⁶ cm/s | 24 | 3 | 0.1 | 7.1 µM | 14.5 µM (≈ 6.69 µg/mL)
Clc1ccc(Oc2ccc3c(NCCCNCc4ccc5c(c4)OCO5)ccnc3c2)cc1 | 0.32 µM | 9.28 | 0.038 µM | 317 ×10⁻⁶ cm/s | 22 | 189 | 8.4 | 7.2 µM | 14.5 µM (≈ 6.7 µg/mL)
COc1ccc(Oc2ccc3c(NCCCNCc4cccc(OC)c4O)ccnc3c2)cc1 | 0.375 µM | 9.28 | 0.004 µM | 317 ×10⁻⁶ cm/s | 15 | 1347 | 91.5 | 5.5 µM | 14.5 µM (≈ 6.66 µg/mL)
COc1ccccc1Oc1ccc2c(NCCCNCc3ccc4c(c3)OCO4)ccnc2c1 | 0.517 µM | 9.28 | 0.014 µM | 317 ×10⁻⁶ cm/s | 11 | 427 | 37.7 | 5.9 µM | 14.5 µM (≈ 6.63 µg/mL)
COc1cccc(Oc2ccc3c(NCCCNCc4ccc5c(c4)OCO5)ccnc3c2)c1 | 0.6 µM | 9.28 | 0.012 µM | 317 ×10⁻⁶ cm/s | 24 | 1178 | 50 | 14.1 µM | 14.5 µM (≈ 6.63 µg/mL)
COc1ccc(Oc2ccc3c(NCCCNCc4cc(F)ccc4OC)ccnc3c2)cc1 | 0.66 µM | 9.28 | 0.054 µM | 317 ×10⁻⁶ cm/s | 11 | 129 | 12.2 | 7 µM | 14.5 µM (≈ 6.69 µg/mL)
Fc1ccc(Oc2ccc3c(NCCCNCc4ccc5c(c4)OCO5)ccnc3c2)cc1 | 0.667 µM | 9.28 | 0.015 µM | 317 ×10⁻⁶ cm/s | 24 | 1067 | 44.5 | 16 µM | 14.5 µM (≈ 6.46 µg/mL)
COc1cccc(CNCCCNc2ccnc3cc(Oc4ccc(Cl)cc4)ccc23)c1O | 0.785 µM | 9.28 | 0.011 µM | 317 ×10⁻⁶ cm/s | 7 | 514 | 70.7 | 5.7 µM | 14.5 µM (≈ 6.73 µg/mL)
Clc1ccc(Oc2ccc3c(NCCCNCc4ccco4)ccnc3c2)cc1 | 0.793 µM | 9.28 | 0.04 µM | 317 ×10⁻⁶ cm/s | 10 | 194 | 19.8 | 7.8 µM | 14.5 µM (≈ 5.91 µg/mL)
COc1ccc(F)cc1CNCCCNc1ccnc2cc(Cc3ccc(F)cc3Cl)ccc12 | 1.11 µM | 9.47 | 0.208 µM | 23 ×10⁻⁶ cm/s | 2.2 | 11.8 | 5.4 | 2.46 µM | 4.2 µM (≈ 2.02 µg/mL)
CC(C)Cc1ccc2c(NCCCNCc3ccco3)ccnc2c1 | 4.5 µM | 9.47 | 0.581 µM | 23 ×10⁻⁶ cm/s | 3.6 | 27.5 | 7.7 | 16 µM | 4.2 µM (≈ 1.42 µg/mL)
c1ccc(Cc2ccc3c(NCCCNCc4ccc5c(c4)OCO5)ccnc3c2)cc1 | 1.24 µM | 9.47 | 0.72 µM | 23 ×10⁻⁶ cm/s | 5.1 | 8.7 | 1.7 | 6.28 µM | 4.2 µM (≈ 1.79 µg/mL)
